Screens as filed in PubChem BioAssay.
T cruzi repl: blocks replication of Trypanosoma cruzi | T. cruzi beta-gal in NIH3T3, luminescence, 90 h | inhibition, % (test concentration not listed) | actives 1.4% (n = 300,000) | AID 1885;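 active means mean inhibition across valid replicates above about 55%, limit read from the data; inconclusive means mean below that limit but half or more replicates reach it; inactive means mean below it, under half of replicates reach it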;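 further: signal also drops with host cell toxicity which is not excluded here; 0% = plate median of DMSO wells and 100% = zero luminescence signal; higher percent means less beta-gal luminescence so fewer parasites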
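Material: NIH/3T3 host cells with β-galactosidase reporter T. cruzi; Input: 5,000 host fibroblasts per well; Medium: DMEM, 2% fetal bovine serum; Compound: 50 nL DMSO compound solution per well; Schedule: 3 h host attachment, then at least 90 h co-culture; Detection: luminescent β-galactosidase signal after 60 min lysis.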
PolyA inh: yeast polyadenylation inhibition. S. cerevisiae SKY197-pL101 polyadenylation reporter, beta-gal luminescence; efflux-impaired pdr1/pdr3 knockout yeast; score 100 = 6 SD above DMSO. activity score, % at 12 µM. actives 0.02% (n = 300,000);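 active means lowest replicate activity score at least 50, where 100 means six control SD above control mean; inconclusive means lowest score under 50 but half or more replicates reach 50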;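 further: yeast exposed to compound for 9 h at 30 °C; higher score means more reporter readthrough which indicates perturbed polyadenylation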
CSC inhib: blocks cancer stem cells; cancer stem cell-like cells viability, luminescence; AID 2717; actives 1.1% (n = 300,000); inhibition, % at 7.5 µM; in the data active means inhibition above about 75%; inconclusive means no clear call, values can overlap the other calls; tested in HMLE shEcad cells
Calb FLC: C. albicans growth modulation with fluconazole | C. albicans CaCi-2 + fluconazole, Alamar Blue growth, 48 h | AID 1979 | actives 0.57% (n = 300,000) | growth inhibition, % (no concentration beside the values);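 active means growth inhibition above about 58% in most replicates, limit read from the data, passing the limit was not always enough; inconclusive means exactly half the replicates above a set limit; inactive means most replicates below a set limit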;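 further: all wells also contain fluconazole at 8 µg/ml as a sub-toxic cotreatment; 0% = median of DMSO wells and 100% = median of geldanamycin control wells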
Beta apoptosis: blocks beta cell apoptosis; protection from apoptosis, % (no concentration beside the values); actives 0.8% (n = 300,000); INS-1E cytokine-induced death, ATP luminescence, 48 h; percent of positive-control rescue, neutral wells zero; AID 435005;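 active means Every replicate reaches about 75%, or at least half do and their mean reaches it too, limit read from the data; inconclusive means At least half of replicates reach the limit but their mean does not; inactive means Under half of replicates reach the limit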;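 further: 0% = cytokine-treated negative control wells and 100% = positive control rescue; higher means more ATP so stronger rescue from cytokine killing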
HIF activator: HIF pathway transcriptional activation. U2OS HRE-luciferase reporter, luminescence; normalized: DMSO 0%, desferrioxamine 100%. activation, % at 7.5 µM (by protocol). actives 0.32% (n = 300,000). AID 1910;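 active means mean activation of at least 10% of the iron chelator positive control signal, with at least half of replicates also reaching 10%; inconclusive means mean and replicate majority disagree about reaching 10%; inactive means mean and most replicates under 10%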
Starred values were filed as active, the others as inactive; ? = inconclusive; / = no result given. Only some compounds are listed: those with a hit (about 3.1% of all), similar ones and a draw of the others.

SMILES | T cruzi repl | PolyA inh | CSC inhib | Calb FLC | Beta apoptosis | HIF activator
Cc1ccc(NC(=S)NCc2cccs2)cc1 | -27.7 | 11.7 | -5.3 | -27.9 | 4.8 | 0.7
CCOC(=O)C(CN1CCCC1)c1ccccc1 (stereo not drawn) | -0.8 | 19.3 | -1.6 | -2.3 | 1.4 | 0.3
O=C(Nc1ccc2[nH]c(=O)[nH]c2c1)c1ccc([N+](=O)[O-])o1 | / | / | / | / | -9.4 | /
Cc1ccc2c(c1)C1CN(C)CCC1N2C(=O)c1ccc(Cl)c(S(=O)(=O)N2CCOCC2)c1 (stereo not drawn) | 60.5* | 0.2 | -6.9 | -0.9 | 2.1 | 4.0
CCOc1cc(C=O)ccc1OCCCN1C(=O)NC(C)(C)C1=O | -15.7 | 4.8 | / | -5.6 | -17.3 | -0.1
O=C(Nc1csc([N+](=O)[O-])c1)Nc1ccccc1Cl | 45.0 | -36.4 | 10.3 | 7.0 | 42.1 | 1.3
COc1ccccc1CNC(=O)C1CCC(CNc2c(N3CCC(C)CC3)c(=O)c2=O)CC1 (stereo not drawn) | 4.4 | -13.1 | -3.1 | -0.5 | 7.1 | 0.0
CCC(=O)NC(=S)Nc1ccc(NC(=O)c2ccccc2[N+](=O)[O-])cc1 | 6.1 | 13.9 | -9.6 | -4.7 | 1.2 | 2.3
COC(=O)c1ccccc1NC(=O)c1ccc2c(c1)OCCCO2 | 23.6 | 0.0 | -9.2 | -6.2 | -1.7 | 1.8
O=[N+]([O-])c1ccccc1N/N=C1\CC2CC=CC12 (stereo not drawn) | 6.3 | -23.6 | 1.6 | -26.1 | 2.7 | 1.2
C=CCC[C@H](Cc1ccc(F)cc1)C(=O)OC[C@@H](Cc1c[nH]c2ccccc12)NC(=O)[C@@H](CC=C)CC(=O)NCCO | / | / | / | / | 0.2 | /
COc1cc(C(=O)Oc2c(CN3CCOCC3)cc(Cl)c3cccnc23)cc(OC)c1OC | 30.3 | -8.8 | 20.3 | 94.1* | 92.9* | 0.2
O=C(Nc1ncc(Cc2cccc(C(F)(F)F)c2)s1)c1ccc(-c2cccc([N+](=O)[O-])c2)o1 | 61.8* | -3.8 | 55.4 | -4.6 | 13.7 | -0.1
CN(CC(=O)Nc1ccc(N2CCOCC2)cc1)C(=O)c1cc2c(s1)CCCC2 | / | / | / | / | 8.4 | /
C/C(=N/NC(=O)c1cccs1)c1c(C)[nH]n(-c2nc3ccccc3s2)c1=O | -0.1 | -5.6 | 58.9 | ? | 79.5* | 0.1
CCCN(C(=O)CCSc1ccc(F)cc1)c1c(N)n(Cc2ccccc2)c(=O)[nH]c1=O | -7.7 | -1.4 | -8.7 | 2.4 | -4.5 | -0.6
O=C(Nc1ccc(Oc2ccc(NC(=O)Nc3ccc([N+](=O)[O-])cc3)cc2)cc1)Nc1ccc([N+](=O)[O-])cc1 | 66.9* | 30.6 | 49.6 | -6.8 | 109.7* | -0.3
C[C@H]1CN([C@@H](C)CO)C(=O)c2cccc(NC(=O)Nc3ccc(C(F)(F)F)cc3)c2O[C@@H]1CN(C)S(=O)(=O)c1ccc(Cl)cc1 | / | / | 130.1* | / | 37.3 | /
C/C(CC(=O)Nc1cc(C)ccn1)=N\NC(=O)c1cccc(C)c1O | ? | -6.0 | 72.8 | 93.7* | 70.8 | 5.3
O=c1[nH]c(CN2CCN(C/C=C/c3ccccc3)CC2)nc2cc(Cl)ccc12 | 61.1* | -10.2 | -11.7 | 32.1 | -2.1 | -0.1
COc1cc(/C=C2/SC(=S)N(Cc3ccccc3)C2=O)ccc1O | -8.4 | 19.1 | 100.3* | 31.0 | -1.4 | 0.2
CCN1CCN(CCNC(=O)c2ccc3c(c2)N(Cc2ccc(F)cc2)C(=O)/C(=C/c2ccccc2)S3)CC1 | 53.5 | -18.1 | 103.2* | 2.0 | 15.5 | 0.4
COc1ccccc1CN1CCN(Cc2nc(-c3cccs3)no2)CC1 | 61.0* | ? | 6.6 | -5.5 | -0.1 | 1.4
C/C(=N\NC(=S)Nc1ccc(F)cc1)c1ccc2c(c1)OCCO2 | 43.2 | -1.6 | 75.7* | 3.4 | 11.4 | 1.3
COCCNC(=O)C(=O)NCC1OCCN1S(=O)(=O)c1cc(F)ccc1F (stereo not drawn) | -0.2 | 4.5 | -11.5 | 5.8 | -1.9 | 17.2*
SMILES | T cruzi repl | PolyA inh | CSC inhib | Calb FLC | Beta apoptosis | HIF activator
CCOC(=O)c1nn(-c2ccccc2)c(-c2ccccc2)c1C(=O)c1ccccc1 | 19.0 | 1.2 | 5.5 | -8.7 | 1.5 | -0.3
COc1ccc(CN2CCN(Cc3ccc(C)cc3)CC2)c(OC)c1 | 56.8* | 7.2 | 15.7 | -4.0 | -2.4 | 0.2
Cc1snc(S(=O)(=O)/C(C#N)=N/Nc2cccc(C(F)(F)F)c2)c1C#N | 1.1 | 3.8 | 88.1* | -9.5 | 1.9 | 0.1
O=C(Nc1cccc(F)c1)c1ccc2ncsc2c1 | -9.5 | -3.3 | / | 111.0* | / | 4.6
O=C(c1cccs1)N1CCCC(N2CCN(c3ccc(F)cc3)CC2)C1 (stereo not drawn) | -1.8 | -4.0 | -0.1 | -12.7 | -0.6 | 0.4
O=[N+]([O-])c1ccc(O)c(/C=N/NC(=S)Nc2ccc(Cl)cc2Cl)c1 | 43.8 | -5.3 | 76.1* | 101.5* | 121.1* | 3.0
Cc1cc(C)cc(-n2c(N)c(C(=O)Nc3c(C)n(C)n(-c4ccccc4)c3=O)c3nc4ccccc4nc32)c1 | 56.2* | 13.4 | 12.1 | -5.5 | 38.8 | -0.4
CC(C)NC(=O)N(C)C[C@H]1Oc2ccc(NC(=O)Nc3ccccc3)cc2C(=O)N([C@@H](C)CO)C[C@@H]1C | / | / | -2.1 | / | -0.4 | /
Fc1cccc2sc(N3CCCC3)nc12 | 1.3 | 0.1 | -5.3 | -3.1 | 1.7 | 3.4
CCOCCCNc1ncnc2c1nc1n2CCCC1 | -13.0 | -16.9 | -2.0 | -7.3 | -7.3 | -29.0
O=[N+]([O-])c1ccc(/C=N/Nc2nc(N3CCCCCC3)nc(N3CCCCCC3)n2)o1 | 75.6* | -34.7 | 34.7 | 47.4 | 4.2 | -0.7
COc1ccc(-c2cc(=Nc3c(C)n(C)n(-c4ccccc4)c3=O)c3ccccc3o2)cc1 | -5.0 | -13.5 | -2.3 | 3.7 | 2.5 | 5.7
C=C(C)Cc1c(C)c(C#N)c2[nH]c3ccccc3n2c1=O | 43.1 | -9.9 | 9.8 | -2.0 | 32.5 | -7.9
O=C1NN(c2ccccc2)C(=O)/C1=C/c1ccc(Sc2cccc3ccccc23)o1 | -24.2 | 6.5 | 79.0* | -1.2 | -36.8 | -0.2
CCOC(=O)CNc1nc(Cl)nc(Nc2ccc(C)cc2)n1 | -12.0 | 0.7 | -10.5 | 7.2 | -4.9 | 1.0
O=S1(=O)C=C(Sc2nnc(-c3ccccc3)o2)c2ccccc21 | 63.2* | -91.9 | 108.2* | 36.3 | 104.5* | -3.8
COc1ccc(OC)c(/C=C/c2ccc3cccc(O)c3n2)c1 | 60.6* | 2.3 | 39.3 | -6.9 | 37.7 | 2.4
CC(C)(C)c1nnc(NS(=O)(=O)c2cc(Cl)ccc2Cl)s1 | -5.0 | -13.4 | 11.0 | 5.8 | / | -0.2
O=S(=O)(c1ccc(Cl)s1)N1CCc2ccccc2C1 | 12.7 | -7.7 | -11.8 | 5.9 | -9.5 | -0.2
O=C(NC(=S)Nc1cccc(Cl)c1N1CCCCC1)c1ccc2c(c1)OCCO2 | 35.1 | 4.1 | 82.1* | 12.2 | 15.8 | 0.8
O=C(CSc1c[nH]c2ccccc12)NCc1ccc2c(c1)OCO2 | -24.7 | -3.4 | 0.1 | -18.3 | -4.7 | 44.3*
O=C(NC1(C(F)(F)F)N=C(c2ccccc2)NC1=O)c1ccccc1 (stereo not drawn) | -7.8 | 19.1 | 3.8 | -3.9 | 1.9 | 0.0
